Compound activity as filed in PubChem.
An excerpt weighted towards active compounds, which were near 3.6% of everything screened.
PAFAH2 FP inh – PAFAH2 enzyme inhibitors, primary screen, biochemical, fluorescence polarization, human; recombinant PAFAH2, FP-rhodamine activity probe; inhibition, % at 3.39 µM; 340,000 tested, 0.99% active;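 active means inhibition above the mean over all tested compounds plus 3 SD, cut at about 30% in these data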;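 further: inhibitors block probe labeling of enzyme so polarization drops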
pPAFAH inh – pPAFAH enzyme inhibitors, primary screen, biochemical, fluorescence polarization, human; Platelet-activating factor acetylhydrolase (Homo sapiens), Q13093; recombinant pPAFAH, FP-rhodamine probe fluorescence polarization; inhibition, % at 3.39 µM; 330,000 tested, 1.5% active; AID 463082, 2010;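 active means inhibition above the mean inhibition across the screen plus 3 SD, cut at about 25% in these data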;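 further: inhibitors block binding of the rhodamine activity-based probe so polarization drops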
PAFAH1B2 inh – PAFAH1B2 enzyme inhibitors, primary screen, biochemical, fluorescence polarization, human; Platelet-activating factor acetylhydrolase IB subunit alpha2 (Homo sapiens), P68402; recombinant PAFAH1B2, FP-rhodamine activity probe; inhibition, % at 3.39 µM; 340,000 tested, 1.2% active;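 active means inhibition above the mean of all tested compounds plus 3 SD, cut at about 24% in these data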
Target sequence (P68402 whole entry, looked up): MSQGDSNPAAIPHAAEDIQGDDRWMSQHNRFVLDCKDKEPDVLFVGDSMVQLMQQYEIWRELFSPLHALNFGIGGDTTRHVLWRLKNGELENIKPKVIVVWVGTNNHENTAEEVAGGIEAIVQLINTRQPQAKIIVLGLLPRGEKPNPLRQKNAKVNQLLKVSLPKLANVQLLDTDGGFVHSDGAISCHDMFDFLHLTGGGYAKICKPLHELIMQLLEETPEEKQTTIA
IMP-1 inhibitor – IMP-1 metallo-beta-lactamase inhibitors, primary screen, biochemical, epi-absorbance readout, Pseudomonas aeruginosa enzyme | inhibition, % at 5.6 µM | 290,000 tested, 0.45% active | purified IMP-1, nitrocefin hydrolysis, epi-absorbance fluorescence | metallo-beta-lactamase IMP-1 (Pseudomonas aeruginosa);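 active means inhibition above the mean plus 3 SD of all compounds in the same screening run, cut at about 4.5% in these data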
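Test system: recombinant IMP-1 enzyme, purified / Medium: HEPES buffer pH 7.1 with ZnSO4 and Brij 35 / Doses: single dose, 5.6 µM / Times: 25 °C, 15 min preincubation, 25 min reaction / Detection: Epi-absorbance via hydrolysed-nitrocefin quenching of white-plate fluorescence, 480/530 nm, EDTA stop / Evaluation: percent inhibition from optical density relative to buffer-blank wells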
VIM-2 inhibitor – VIM-2 metallo-beta-lactamase inhibitors, primary screen, biochemical, epi-absorbance readout, Pseudomonas aeruginosa enzyme | AID 1527, 2009 | purified VIM-2, nitrocefin hydrolysis, epi-absorbance fluorescence | inhibition, % at 5.6 µM | 290,000 tested, 0.89% active;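 active means inhibition above the mean of all tested compounds plus 3 SD, cutoff set per screening run, cut at about 7.5% in these data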;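 further: red hydrolysis product quenches plate fluorescence so inhibitors raise well fluorescence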
PAFAH1B3 inh – PAFAH1B3 enzyme inhibitors, primary screen, biochemical, fluorescence polarization, human; recombinant PAFAH1B3, FP-rhodamine probe; 340,000 tested, 0.28% active; AID 492972, 2010; inhibition, % at 3.39 µM; Platelet-activating factor acetylhydrolase IB subunit alpha1 (Homo sapiens), Q15102;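 active means inhibition above the screen-wide average of all tested compounds plus 3 SD, cut at about 25% in these data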
Target sequence (Q15102 whole entry, looked up): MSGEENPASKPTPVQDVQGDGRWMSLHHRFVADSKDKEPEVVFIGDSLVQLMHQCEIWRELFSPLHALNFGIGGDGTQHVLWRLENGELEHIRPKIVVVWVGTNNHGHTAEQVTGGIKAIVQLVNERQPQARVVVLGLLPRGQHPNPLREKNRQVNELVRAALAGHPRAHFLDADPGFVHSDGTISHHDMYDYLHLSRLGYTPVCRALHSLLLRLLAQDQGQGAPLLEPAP
Each line names hits and unclear results; the compound was inactive in the other large screens.

O=S(=O)(Nc1ccc(Br)cc1)c1cccc(NS(=O)(=O)c2cccs2)c1	PAFAH2 FP inh 43.3, PAFAH1B2 inh 74.7 (no result: pPAFAH inh, IMP-1 inhibitor, VIM-2 inhibitor)
CCS(=O)(=O)c1ccc(O)c(NC(=O)CCCC(=O)O)c1	none
CC1CCN(S(=O)(=O)c2cccc(C(=O)Nc3nncs3)c2)CC1	PAFAH1B2 inh 26
O=C(CCC(F)(F)F)N1CCCC(N2CCN(c3cccc(Cl)c3)CC2)C1 (configuration not stated)	none
CCCNC(=O)c1ccccc1SCc1c(C)noc1C	none
Cc1nn(-c2ccccc2)c(C)c1/C=C/C(=O)OC(C)C(=O)Nc1ncc(Cl)cc1Cl (configuration not stated)	none
COc1ccc(C2SCC(=O)N2Cc2ccccc2)cc1 (configuration not stated)	none
CN1CCN(c2nc(-c3ccccc3)c3cc(Cl)ccc3n2)CC1	none
Clc1ccc(-c2ccnc3nc(N4CCOCC4)nn23)c(Cl)c1	none (no result: pPAFAH inh, IMP-1 inhibitor, VIM-2 inhibitor)
CC(OC(=O)c1ccc([N+](=O)[O-])s1)C(=O)Nc1ncc(Cl)cc1Cl (configuration not stated)	PAFAH2 FP inh 29.8, pPAFAH inh 25.8, PAFAH1B3 inh 30.2
CCCN1C(=O)/C(=C/c2c(NCCCOC(C)C)nc3c(C)cccn3c2=O)SC1=S	none
COc1ccccc1N(C(=O)c1snc(C(N)=O)c1N)C(C(=O)NC1CCCCC1)c1cccc(OC)c1OC (configuration not stated)	none
O=C(NCCCN1CCCC1=O)c1ccc(NS(=O)(=O)c2ccc(F)cc2)cc1	none (no result: IMP-1 inhibitor, VIM-2 inhibitor)
O=C(NC1CC1)C1CCN(S(=O)(=O)c2cc([N+](=O)[O-])ccc2Cl)CC1	pPAFAH inh 32 (no result: IMP-1 inhibitor, VIM-2 inhibitor)
O=C(Nc1nnc(SCc2c(Cl)cccc2Cl)s1)C1CC(=O)N(c2ccc3c(c2)OCCO3)C1 (configuration not stated)	pPAFAH inh 31.7
CC1CCN(c2nc3ccc(C(=O)NCCCN4CCCCC4)cc3s2)CC1	VIM-2 inhibitor 10
Cc1ccc2nc(Cl)c(/C=N/Nc3ccc(C(=O)O)cc3)cc2c1	pPAFAH inh 30
COc1ccccc1NS(=O)(=O)c1ccc(O)c(C(N)=O)c1	none
CCOC(=O)CC1CCCCN1C(=O)c1cc(COc2cccc3cnccc23)on1 (configuration not stated)	none
Brc1ccc2cccnc2c1	none
O=S(=O)(NCCCc1ccccc1)c1ccc(F)c(F)c1	pPAFAH inh 29, PAFAH1B2 inh 36
Cc1c(OCC(=O)N2C[C@H]3C[C@@H](C2)c2cccc(=O)n2C3)ccc2c3c(c(=O)oc12)CCC3	VIM-2 inhibitor 12
CCOC(=O)c1cc2c(N)c(C(=O)c3ccc(Br)cc3)sc2[nH]c1=O	PAFAH2 FP inh 31.8, PAFAH1B2 inh 32.0
Cc1ccc(S(=O)(=O)Oc2ccccc2/C=N/NC(=O)c2nn(C)cc2[N+](=O)[O-])cc1	none
Cc1ccc(-c2ccc(S(=O)(=O)NCC3CCCO3)cc2)cc1 (configuration not stated)	none
O=C(CSC(=S)N1CCCC1)Nc1cc2c(cc1Br)OCCO2	none
CC(=O)N1CCN(C(=O)c2ccc(NS(=O)(=O)c3ccc4c(c3)OCCO4)cc2)CC1	none (no result: IMP-1 inhibitor, VIM-2 inhibitor)
CCc1ccccc1N1CSC2=C(C#N)C(c3cc(OC)c(OC)cc3OC)CC(=O)N2C1 (configuration not stated)	pPAFAH inh 25
S=c1nc(C2COc3ccccc3O2)[nH][nH]1 (configuration not stated)	none
CC1CCN(S(=O)(=O)c2cccc(C(=O)N(Cc3ccccc3)c3ccccn3)c2)CC1	PAFAH1B2 inh 24.6
O=C(/C=C/c1cccc2ccccc12)c1ccncc1	none
O=C(c1ccc(CNS(=O)(=O)c2ccc(Br)cc2)cc1)N1CCCCC1	none
CCO[C@H]1OC(C(=O)O)=C[C@@H](c2ccccc2)[C@@H]1CCCO	none (no result: IMP-1 inhibitor, VIM-2 inhibitor)
COc1ccc(C(=O)CC(=O)Nc2ccc([N+](=O)[O-])cc2)cc1	pPAFAH inh 27
C/C(=N\OCc1nc2ccccc2c(=O)n1/N=C/c1cc([N+](=O)[O-])ccc1O)c1ccccc1	pPAFAH inh 62.4
O=C(Nc1ccc(Cl)cc1)c1cccnc1N1CCCCC1	IMP-1 inhibitor 20.3
S=C(NCC1CCCO1)NC12CC3CC(CC(C3)C1)C2 (configuration not stated)	none
CCOC(=O)c1ccc(N2CN(C3CCCCC3)CNC2=S)cc1	IMP-1 inhibitor 7.2
Cc1nc(NCc2cccnc2)c2c3c(sc2n1)CC(C)CC3 (configuration not stated)	VIM-2 inhibitor 9.9
C[C@H](C(=O)O)c1cccc(C(=O)c2ccccc2)c1	none (no result: IMP-1 inhibitor, VIM-2 inhibitor)
N/C(Cc1ccc([N+](=O)[O-])cc1)=N\OC(=O)c1ccc(Br)cc1	PAFAH2 FP inh 40.5, pPAFAH inh 29.7
O=C(CSC(=S)N1CCCC1)c1cc(Br)cc(Br)c1O	pPAFAH inh 25.3 (no result: PAFAH2 FP inh, PAFAH1B2 inh, PAFAH1B3 inh)
COc1ccc(S(=O)(=O)N2CCN(C(=O)[C@@H]3CCC(=O)N3C3OC(=O)c4ccccc43)CC2)cc1 (some centres not stated)	PAFAH1B2 inh 33
C/C(N)=C(/C#N)C(=O)CN1C(=O)NC(Cc2c[nH]c3ccccc23)C1=O (configuration not stated)	none
CCOc1cc(CNc2ccc(N(C)C)cc2)cc(Br)c1OCC(=O)NC(C)(C)C	pPAFAH inh 34
Cc1ccc(S(=O)(=O)Oc2ccc(/C=N/NC(=O)c3nn(C)cc3[N+](=O)[O-])cc2)cc1	PAFAH1B2 inh 28
O=C(CN1CCN(CCN2C(=O)c3cccc4cccc(c34)C2=O)CC1)c1ccc(F)cc1	VIM-2 inhibitor 8.9
CCN(CC)CC(=O)NCC1(c2ccccc2)CCCC1	PAFAH1B2 inh 25.8
Cc1ccc(CS(=O)(=O)Cc2ccc(C(=O)NCc3ccco3)o2)cc1	pPAFAH inh 34
C=CCN=C(NC#N)SCC(=O)NC(C)(C)C	IMP-1 inhibitor 5.4
COCC(C)n1c(SCc2ccc(C(=O)OC)cc2)nc2ccccc2c1=O (configuration not stated)	none
C[C@H](CO)N1C[C@H](C)[C@@H](CN(C)C(=O)Nc2ccc(C(F)(F)F)cc2)Oc2c(NC(=O)Nc3ccc(C(F)(F)F)cc3)cccc2C1=O	PAFAH1B2 inh 50.5 (no result: IMP-1 inhibitor, VIM-2 inhibitor)
COc1cccc(NC(=O)NCCc2ccc(Cl)cc2)c1	none
COCCN(C(=O)COC(=O)C1CCC(C(C)(C)C)CC1)c1c(N)n(Cc2ccccc2)c(=O)[nH]c1=O (configuration not stated)	none (no result: IMP-1 inhibitor, VIM-2 inhibitor)
NC(=O)C1CCN(C(=O)COc2ccc3c4c(c(=O)oc3c2)CCCC4)CC1	VIM-2 inhibitor 11.2
